# In ChEMBL document CHEMBL5058577, “EUbOPEN Chemogenomics Library 2 (Multiplex)” (2022):
# Values joined by “and” are separate entries in the source; they are usually repeats but may differ in a detail not shown here. Equal values may be shown once.
# Tested on: U2OS
# Test: Multiplex assay against U2OS
# Assay type: toxicity, cell-based
# Conditions: human, 10 µM, compound concentration 10 uM
# Procedure, shortened: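 On a CQ1 microscope at 37°C and 5% CO2, live cells were imaged after compound addition. They had been stained at seeding with Hoechst33342, BioTracker Green Microtubule Cytoskeleton Dye, MitoTracker Red and Annexin V Alexa Fluor 680. CellPathfinder machine-learning gating assigned cells to Hoechst high-intensity objects or normal cells, normal cells to healthy, pyknosed or fragmented nuclei, and pyknosed cells to mitotic or apoptotic. Tubulin, mitochondrial-mass and membrane-permeability phenotypes are per cents of healthy-nucleus cells.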
smiles,measurement,setting,value
CC(=O)O[C@H]1C(=O)[C@@]2(C)[C@H]([C@H](OC(=O)c3ccccc3)[C@]3(O)C[C@H](OC(=O)[C@H](O)[C@@H](NC(=O)c4ccccc4)c4ccccc4)C(C)=C1C3(C)C)[C@]1(OC(C)=O)CO[C@@H]1C[C@@H]2O [PACLITAXEL],Population Apoptotic (%),"12 h, replicate 1",64% and 59%
same,Population Fragmented Nuclei (%),"12 h, replicate 1",28% and 29%
same,Population Healthy Nuclei (%),"12 h, replicate 1",46% and 43%
same,Population Hoechst High Intensity Objects (%),"12 h, replicate 1",8% and 3%
same,Population Membrane Permeable-Phenotype (%),"12 h, replicate 1",23% and 12%
same,Population Mitochondria Different-Phenotype (%),"12 h, replicate 1",25% and 38%
same,Population Mitotic Cells (%),"12 h, replicate 1",35% and 40%
same,Population Normal (%),"12 h, replicate 1",91% and 96%
same,Population Pyknosed Nuclei (%),"12 h, replicate 1",24% and 26%
same,Population Tubulin-Different-Phenotype (%),"12 h, replicate 1",16% and 7%
same,Total Cell Count,"12 h, replicate 1",200 and 236
same,Population Apoptotic (%),"12 h, replicate 2",71% and 72%
same,Population Fragmented Nuclei (%),"12 h, replicate 2",16% and 22%
same,Population Healthy Nuclei (%),"12 h, replicate 2",60% and 63%
same,Population Hoechst High Intensity Objects (%),"12 h, replicate 2",2%
same,Population Membrane Permeable-Phenotype (%),"12 h, replicate 2",10% and 4%
same,Population Mitochondria Different-Phenotype (%),"12 h, replicate 2",30% and 46%
same,Population Mitotic Cells (%),"12 h, replicate 2",28% and 27%
same,Population Normal (%),"12 h, replicate 2",97%
same,Population Pyknosed Nuclei (%),"12 h, replicate 2",23% and 14%
same,Population Tubulin-Different-Phenotype (%),"12 h, replicate 2",14% and 8%
same,Total Cell Count,"12 h, replicate 2",94 and 79
same,Population Apoptotic (%),"24 h, replicate 1",69% and 64%
same,Population Fragmented Nuclei (%),"24 h, replicate 1",33% and 27%
same,Population Healthy Nuclei (%),"24 h, replicate 1",36% and 49%
same,Population Hoechst High Intensity Objects (%),"24 h, replicate 1",4% and 5%
same,Population Membrane Permeable-Phenotype (%),"24 h, replicate 1",21% and 13%
same,Population Mitochondria Different-Phenotype (%),"24 h, replicate 1",44% and 34%
same,Population Mitotic Cells (%),"24 h, replicate 1",30% and 35%
same,Population Normal (%),"24 h, replicate 1",95% and 94%
same,Population Pyknosed Nuclei (%),"24 h, replicate 1",29% and 23%
same,Population Tubulin-Different-Phenotype (%),"24 h, replicate 1",13% and 12%
same,Total Cell Count,"24 h, replicate 1",198 and 233
same,Population Apoptotic (%),"24 h, replicate 2",58% and 85%
same,Population Fragmented Nuclei (%),"24 h, replicate 2",25%
same,Population Healthy Nuclei (%),"24 h, replicate 2",48% and 50%
same,Population Hoechst High Intensity Objects (%),"24 h, replicate 2",7%
same,Population Membrane Permeable-Phenotype (%),"24 h, replicate 2",15% and 9%
same,Population Mitochondria Different-Phenotype (%),"24 h, replicate 2",52%
same,Population Mitotic Cells (%),"24 h, replicate 2",41% and 15%
same,Population Normal (%),"24 h, replicate 2",92%
same,Population Pyknosed Nuclei (%),"24 h, replicate 2",26% and 24%
same,Population Tubulin-Different-Phenotype (%),"24 h, replicate 2",18% and 9%
same,Total Cell Count,"24 h, replicate 2",95 and 90
same,Population Apoptotic (%),"48 h, replicate 1",76% and 82%
same,Population Fragmented Nuclei (%),"48 h, replicate 1",35% and 39%
same,Population Healthy Nuclei (%),"48 h, replicate 1",30% and 25%
same,Population Hoechst High Intensity Objects (%),"48 h, replicate 1",12% and 13%
same,Population Membrane Permeable-Phenotype (%),"48 h, replicate 1",27% and 25%
same,Population Mitochondria Different-Phenotype (%),"48 h, replicate 1",29% and 25%
same,Population Mitotic Cells (%),"48 h, replicate 1",23% and 17%
same,Population Normal (%),"48 h, replicate 1",87% and 86%
same,Population Pyknosed Nuclei (%),"48 h, replicate 1",33% and 34%
same,Population Tubulin-Different-Phenotype (%),"48 h, replicate 1",16% and 14%
same,Total Cell Count,"48 h, replicate 1",203 and 246
same,Population Apoptotic (%),"48 h, replicate 2",70% and 91%
same,Population Fragmented Nuclei (%),"48 h, replicate 2",27% and 37%
same,Population Healthy Nuclei (%),"48 h, replicate 2",31% and 34%
same,Population Hoechst High Intensity Objects (%),"48 h, replicate 2",8% and 15%
same,Population Membrane Permeable-Phenotype (%),"48 h, replicate 2",14% and 6%
same,Population Mitochondria Different-Phenotype (%),"48 h, replicate 2",50% and 44%
same,Population Normal (%),"48 h, replicate 2",91% and 84%
same,Population Pyknosed Nuclei (%),"48 h, replicate 2",41% and 27%
same,Population Tubulin-Different-Phenotype (%),"48 h, replicate 2",25% and 13%
same,Total Cell Count,"48 h, replicate 2",98
